Assay results reported in PMC10209631 (RSC Advances, 2023).
Like-named read-outs stand apart in the source and are kept apart here.

Tests used:
HepG2 = experiment: Antiproliferative activity; format: cell-based; details: Homo sapiens, HepG2, 48 h, read-out: antiproliferative activity IC50, HepG2
[1] = system: normal fibroblasts (WI-38); experiment: Cytotoxicity; details: for IC50: read-out: IC50, normal fibroblasts WI-38; for selectivity index (SI): SI = WI-38 IC50/IC50 against cancer cells; for toxicity to the normal fibroblasts (in words): WI-38 versus cancer cells
MCF-7 cells [2] = experiment: Cell cycle analysis; format: cell-based, human; details: MCF7, IC50 concentration, 48 h
MCF-7 cells [3] = experiment: Apoptosis assay by annexin V-PI; format: cell-based, human; details: MCF7, IC50 concentration, 48 h; for necrotic cells (upper left quadrant, UL): DMSO 0.1%
Summary of the method: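 MCF-7 cells seeded at 1 × 10⁵ cells per mL and held overnight at 37 °C, 5% CO₂. Test compound or DMSO added in fresh medium for 48 h. Cells trypsinized, washed twice in PBS, and stained 15 min with annexin V-FITC plus propidium iodide in binding buffer. Flow cytometry scored early apoptotic (LR), late apoptotic (UR) and necrotic (UL) quadrants.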

Row | Compound | IC50 (HepG2) | IC50 ([1]; Homo sapiens, WI-38, 48 h) | selectivity index (SI) [1] | other results
1 | Nc1nnc(NC(=O)c2ccccc2)s1 [Compound 2, N-(5-Amino-1,3,4-thiadiazol-2-yl)benzamide] | 14.1 ± 1.5 µM | 17.6 ± 4.1 µM | 1.0 | –
2 | N#CCC(=O)Nc1nnc(NC(=O)c2ccccc2)s1 [Compound 3, N-(5-(2-Cyanoacetamido)-1,3,4-thiadiazol-2-yl)benzamide] | 31.3 ± 5.1 µM | 37.4 ± 2.5 µM | 1.2 | –
3 | N=c1oc2ccccc2cc1C(=O)Nc1nnc(NC(=O)c2ccccc2)s1 [Compound 4, N-(5-Benzamido-1,3,4-thiadiazol-2-yl)-2-imino-2H-chromene-3-carboxamide] | 48.5 ± 2.9 µM | 29.4 ± 2.2 µM | 1.3 | toxicity to the normal fibroblasts (in words) [1]: toxic to the normal fibroblasts
4 | O=C(Nc1nnc(NC(=O)c2cc3ccccc3oc2=O)s1)c1ccccc1 [Compound 5, N-(5-Benzamido-1,3,4-thiadiazol-2-yl)-2-oxo-2H-chromene-3-carboxamide] | 63.9 ± 8.9 µM | 91.2 ± 4.6 µM | 1.5 | –
5 | Cc1cc(C)n(-c2nnc(NC(=O)c3ccccc3)s2)c(=O)c1C#N [Compound 9, N-(5-(3-Cyano-4,6-dimethyl-2-oxopyridin-1(2H)-yl)-1,3,4-thiadiazol-2-yl)benzamide] | 39.1 ± 2.7 µM | 50.4 ± 0.9 µM | 2.5 | –
6 | Cc1cc(-c2ccccc2)n(-c2nnc(NC(=O)c3ccccc3)s2)c(=O)c1C#N [Compound 10, N-(5-(3-Cyano-4-methyl-2-oxo-6-phenylpyridin-1(2H)-yl)-1,3,4-thiadiazol-2-yl)benzamide] | 19.4 ± 1.5 µM | > 100 µM | 1.7 | –
7 | N#CC(C(=O)Nc1nnc(NC(=O)c2ccccc2)s1)=C1SC(=O)CN1c1ccccc1 [Compound 12, N-(5-(2-Cyano-2-(5-oxo-3-phenylthiazolidin-2-ylidene)acetamido)-1,3,4-thiadiazol-2-yl)benzamide] | 69.5 ± 6.5 µM | > 100 µM | – | –
8 | N#CC(C(=O)Nc1nnc(NC(=O)c2ccccc2)s1)=C1SCCN1c1ccccc1 [Compound 14, N-(5-(2-Cyano-2-(3-phenylthiazolidin-2-ylidene)acetamido)-1,3,4-thiadiazol-2-yl)benzamide] | > 100 µM | 53.8 ± 3.4 µM | 0.8 | –
9 | N#Cc1c(Nc2ccccc2)n2nc(NC(=O)c3ccccc3)sc2nc1=O [Compound 15, N-(6-Cyano-7-oxo-5-(phenylamino)-7H-[1,3,4]thiadiazolo[3,2-a]pyrimidin-2-yl)benzamide] | 16.8 ± 1.7 µM | 19.4 ± 1.5 µM | 1.4 | –
10 | N#CC(C(=O)Nc1nnc(NC(=O)c2ccccc2)s1)C(=S)Nc1ccccc1 (centres unmarked) [Compound 16, N-(5-(2-Cyano-3-(phenylamino)-3-thioxopropanamido)-1,3,4-thiadiazol-2-yl)benzamide] | 14.7 ± 2.3 µM | 85.9 ± 1.9 µM | 4.1 | –
11 | CSC(SC)=C(C#N)C(=O)Nc1nnc(NC(=O)c2ccccc2)s1 [Compound 17, N-(5-(2-Cyano-3,3-bis(methylthio)acrylamido)-1,3,4-thiadiazol-2-yl)benzamide] | 12.5 ± 1 µM | 81.2 ± 4.1 µM | 6.0 | –
12 | N#CC(C(=O)Nc1nnc(NC(=O)c2ccccc2)s1)=C1Nc2ccccc2N1 [Compound 18, N-(5-(2-Cyano-2-(1,3-dihydro-2H-benzo[d]imidazole-2-ylidene)acetamido)-1,3,4-thiadiazol-2-yl)benzamide] | 47.3 ± 8.2 µM | > 100 µM | 1.5 | –
13 | N#CC(C(=O)Nc1nnc(NC(=O)c2ccccc2)s1)=C1Nc2ccccc2O1 [Compound 19, N-(5-(2-(Benzo[d]oxazol-2(3H)-ylidene)-2-cyanoacetamido)-1,3,4-thiadiazol-2-yl)benzamide] | 19.4 ± 1.5 µM | 60.3 ± 3.7 µM | 6.1 | cells arrested at G2/M (MCF-7 cells [2]; DMSO 4.6%): 23.3%; necrotic cells (upper left quadrant, UL) (MCF-7 cells [3]): 15%; early apoptosis (lower-right quadrant, LR) (MCF-7 cells [3]; DMSO 3.2%): 15%
14 | N#CC(C(=O)Nc1nnc(NC(=O)c2ccccc2)s1)=C1Oc2cccnc2O1 [Compound 20, N-(5-(2-([1,3]dioxolo[4,5-b]pyridin-2-ylidene)-2-cyanoacetamido)-1,3,4-thiadiazol-2-yl)benzamide] | 29.6 ± 3.1 µM | 42.7 ± 2.7 µM | 1.5 | –
15 | COc1cccc2c1C(=O)c1c(O)c3c(c(O)c1C2=O)C[C@@](O)(C(=O)CO)C[C@@H]3O[C@H]1C[C@H](N)[C@H](O)[C@H](C)O1 [DOX, Doxorubicin, reference compound] | 4.5 ± 0.2 µM | – | – | –
16 | N-(5-(2-Cyano-2-(4,6-dioxo-1-phenylpiperidin-2-ylidene)acetamido)-1,3,4-thiadiazol-2-yl)benzamide [Compound 13] | – | – | 0.5 | IC50 ([1]; MTT, 48 h, mean ±SEM, three independent experiments): 23.6 ± 3.2 µM

Further lines, with some results ahead:

Row | IC50 (HepG2) | Compound | IC50 ([1]; Homo sapiens, WI-38, 48 h) | selectivity index (SI) [1] | other results
17 | 15.9 ± 1.3 µM | COc1ccc(C=C(C#N)C(=O)Nc2nnc(NC(=O)c3ccccc3)s2)cc1 [Compound 6b, N-(5-(2-Cyano-3-(4-methoxyphenyl)acrylamido)-1,3,4-thiadiazol-2-yl)benzamide] | 50.4 ± 0.9 µM | 4.9 | sub-G1 percent of cells (MCF-7 cells [2]; DMSO 7.4%): 53.6%; induction of apoptosis (in words) (MCF-7 cells [3]): did not induce apoptosis; necrotic cells (upper left quadrant, UL) (MCF-7 cells [3]): 12.5%
18 | 6.34 ± 0.9 µM | N#CC(=Cc1ccc(Cl)cc1Cl)C(=O)Nc1nnc(NC(=O)c2ccccc2)s1 [Compound 7a, N-(5-(2-Cyano-3-(2,4-dichlorophenyl)acrylamido)-1,3,4-thiadiazol-2-yl)benzamide] | 9.18 ± 3.6 µM | 1.5 | toxicity to the normal fibroblasts (in words) [1]: toxic to the normal fibroblasts
19 | 14.7 ± 2.1 µM | N#CC(=Cc1ccc(Cl)cc1)C(=O)Nc1nnc(NC(=O)c2ccccc2)s1 [Compound 7b, N-(5-(3-(4-Chlorophenyl)-2-cyanoacrylamido)-1,3,4-thiadiazol-2-yl)benzamide] | 42.1 ± 2.7 µM | 2.4 | –
20 | 16.3 ± 1.8 µM | N#CC(=Cc1ccco1)C(=O)Nc1nnc(NC(=O)c2ccccc2)s1 [Compound 7c, N-(5-(2-Cyano-3-(furan-2-yl)acrylamido)-1,3,4-thiadiazol-2-yl)benzamide] | 22.6 ± 3 µM | 0.8 | –
21 | 66.1 ± 3.5 µM | N#CC(=Cc1cccs1)C(=O)Nc1nnc(NC(=O)c2ccccc2)s1 [Compound 7d, N-(5-(2-Cyano-3-(thiophen-2-yl)acrylamido)-1,3,4-thiadiazol-2-yl)benzamide] | 12.3 ± 1.2 µM | 0.4 | toxicity to the normal fibroblasts (in words) [1]: toxic to the normal fibroblasts
22 | 56.3 ± 7.8 µM | N#CC(=Cc1ccc([N+](=O)[O-])cc1)C(=O)Nc1nnc(NC(=O)c2ccccc2)s1 [Compound 7e, N-(5-(2-Cyano-3-(4-nitrophenyl)acrylamido)-1,3,4-thiadiazol-2-yl)benzamide] | 23.4 ± 3.6 µM | 0.4 | –
23 | 21.3 ± 3.7 µM | COc1cc(C=C(C#N)C(=O)Nc2nnc(NC(=O)c3ccccc3)s2)ccc1O [Compound 7f, N-(5-(2-Cyano-3-(4-hydroxy-3-methoxyphenyl)acrylamido)-1,3,4-thiadiazol-2-yl)benzamide] | 14.5 ± 0.3 µM | 0.9 | –
